Reference: ChEMBL document CHEMBL2029259, “Design, synthesis, and biological evaluation of novel conformationally constrained inhibitors targeting epidermal growth factor receptor threonine⁷⁹⁰ → methionine⁷⁹⁰ mutant” (J Med Chem, 2012)
Activity calls are given as the source filed them. The calls are words filed in the database; no cut-off is given here.

Tests used:
A549 = test: Antiproliferative activity against human A549 cells expressing wild type EGFR coexpressing k-Ras mutant after 72 hrs by MTS assay; details: A549, 72 h
[1] = Cytotoxicity against human HLF1 cells after 72 hrs by MTS assay; type: cell-based; details: hlf1, 72 h
Method in brief: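 MTS proliferation read-out at 490 nm after 72 h exposure, cell number set to give absorbance 1.3−2.2. Six concentrations, 0.1 nM to 10 μM, at least six parallels each, repeated at least four times. IC50 from nonlinear sigmoidal dose−response fit.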

HCC827 [2] = test: Induction of Cell cycle arrest in human HCC827 cells harboring EGFR del E746-A750 mutant assessed as G1 phase cells after 24 hrs by flow cytometry assay; type: functional, cell-based
Method in brief: (§1)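 Cells in six-well plates serum-starved 24 h to synchronize in G0−G1, then treated at indicated concentrations for 24 h. Lightly trypsinized and cell-cycle distribution analysed by flow cytometry.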

[3] = molecular target: Platelet-derived growth factor receptor beta (Homo sapiens) (UniProt P09619); test: Binding affinity to PDGFRbeta
Method in brief: (§2)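 Ambit KINOMEscan binding assay. Binding for 1 h at r.t. Unbound kinase captured on immobilized affinity ligand and quantified by qPCR.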

NCI-H1975 [4] = test: Antiproliferative activity against human NCI-H1975 cells harboring EGFR L858R/T790M mutant assessed as inhibition of colony formation after 9 days by crystal violet staining; type: functional, cell-based
Method in brief: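 H1975 cells seeded at 500 cells per 6-cm dish and grown 24 h, then treated at 0.1 to 10 nM. Medium with compound replaced every 3 days. After 9 days, fixed with 4% formaldehyde and stained with 0.2% crystal violet.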

[5] = molecular target: Cytoplasmic tyrosine-protein kinase BMX (Homo sapiens) (UniProt P51813); test: Binding affinity to BMX; method in brief: as §2
[6] = molecular target: T1, Epidermal growth factor receptor (Homo sapiens, UniProt P00533, L858R); test: Inhibition of EGFR L858R mutant after 1.5 hr by FRET assay; type: protein assay
T1 sequence (P00533 25-1210 L858R limits assumed): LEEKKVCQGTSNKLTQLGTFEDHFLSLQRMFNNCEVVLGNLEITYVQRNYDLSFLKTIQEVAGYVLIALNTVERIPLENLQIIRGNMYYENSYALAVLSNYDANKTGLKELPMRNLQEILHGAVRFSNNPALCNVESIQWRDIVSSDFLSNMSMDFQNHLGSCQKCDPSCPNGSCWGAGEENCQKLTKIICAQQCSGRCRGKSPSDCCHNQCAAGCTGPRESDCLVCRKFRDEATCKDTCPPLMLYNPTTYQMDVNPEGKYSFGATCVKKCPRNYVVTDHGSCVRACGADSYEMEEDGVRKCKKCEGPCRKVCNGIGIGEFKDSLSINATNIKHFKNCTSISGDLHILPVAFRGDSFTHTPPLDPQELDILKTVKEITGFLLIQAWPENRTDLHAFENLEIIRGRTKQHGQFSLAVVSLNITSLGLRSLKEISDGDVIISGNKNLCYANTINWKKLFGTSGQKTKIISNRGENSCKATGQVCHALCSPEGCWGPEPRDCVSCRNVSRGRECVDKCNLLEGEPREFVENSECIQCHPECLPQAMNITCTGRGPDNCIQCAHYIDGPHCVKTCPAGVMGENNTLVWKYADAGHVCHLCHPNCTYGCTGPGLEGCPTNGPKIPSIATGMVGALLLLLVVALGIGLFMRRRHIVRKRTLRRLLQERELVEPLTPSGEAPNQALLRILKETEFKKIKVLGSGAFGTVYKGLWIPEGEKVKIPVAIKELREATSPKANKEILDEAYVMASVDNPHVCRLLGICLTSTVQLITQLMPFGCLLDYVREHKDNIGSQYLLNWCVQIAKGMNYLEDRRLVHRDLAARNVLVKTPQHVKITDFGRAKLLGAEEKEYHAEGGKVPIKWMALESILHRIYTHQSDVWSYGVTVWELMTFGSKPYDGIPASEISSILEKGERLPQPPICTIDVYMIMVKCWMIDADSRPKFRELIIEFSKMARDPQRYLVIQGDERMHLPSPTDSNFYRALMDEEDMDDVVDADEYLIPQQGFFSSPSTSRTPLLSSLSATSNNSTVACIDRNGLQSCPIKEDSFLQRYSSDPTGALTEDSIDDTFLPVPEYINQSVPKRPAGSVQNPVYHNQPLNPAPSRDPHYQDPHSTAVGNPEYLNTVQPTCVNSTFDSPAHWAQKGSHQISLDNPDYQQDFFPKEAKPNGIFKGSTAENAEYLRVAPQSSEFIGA

[7] = molecular target: Tyrosine-protein kinase Tec (Homo sapiens) (UniProt P42680); test: Binding affinity to TEC; method in brief: as §2
[8] = molecular target: Tyrosine-protein kinase JAK3 (Homo sapiens) (UniProt P52333); test: Binding affinity to JAK3; method in brief: as §2
[9] = molecular target: Mitogen-activated protein kinase kinase kinase 15 (Homo sapiens) (UniProt Q6ZN16); test: Binding affinity to MAP3K15; method in brief: as §2
[10] = molecular target: T2, Epidermal growth factor receptor (Homo sapiens, UniProt P00533, T790M); test: Inhibition of EGFR T790M mutant after 1.5 hr by FRET assay; type: protein assay
T2 sequence (P00533 25-1210 T790M limits assumed): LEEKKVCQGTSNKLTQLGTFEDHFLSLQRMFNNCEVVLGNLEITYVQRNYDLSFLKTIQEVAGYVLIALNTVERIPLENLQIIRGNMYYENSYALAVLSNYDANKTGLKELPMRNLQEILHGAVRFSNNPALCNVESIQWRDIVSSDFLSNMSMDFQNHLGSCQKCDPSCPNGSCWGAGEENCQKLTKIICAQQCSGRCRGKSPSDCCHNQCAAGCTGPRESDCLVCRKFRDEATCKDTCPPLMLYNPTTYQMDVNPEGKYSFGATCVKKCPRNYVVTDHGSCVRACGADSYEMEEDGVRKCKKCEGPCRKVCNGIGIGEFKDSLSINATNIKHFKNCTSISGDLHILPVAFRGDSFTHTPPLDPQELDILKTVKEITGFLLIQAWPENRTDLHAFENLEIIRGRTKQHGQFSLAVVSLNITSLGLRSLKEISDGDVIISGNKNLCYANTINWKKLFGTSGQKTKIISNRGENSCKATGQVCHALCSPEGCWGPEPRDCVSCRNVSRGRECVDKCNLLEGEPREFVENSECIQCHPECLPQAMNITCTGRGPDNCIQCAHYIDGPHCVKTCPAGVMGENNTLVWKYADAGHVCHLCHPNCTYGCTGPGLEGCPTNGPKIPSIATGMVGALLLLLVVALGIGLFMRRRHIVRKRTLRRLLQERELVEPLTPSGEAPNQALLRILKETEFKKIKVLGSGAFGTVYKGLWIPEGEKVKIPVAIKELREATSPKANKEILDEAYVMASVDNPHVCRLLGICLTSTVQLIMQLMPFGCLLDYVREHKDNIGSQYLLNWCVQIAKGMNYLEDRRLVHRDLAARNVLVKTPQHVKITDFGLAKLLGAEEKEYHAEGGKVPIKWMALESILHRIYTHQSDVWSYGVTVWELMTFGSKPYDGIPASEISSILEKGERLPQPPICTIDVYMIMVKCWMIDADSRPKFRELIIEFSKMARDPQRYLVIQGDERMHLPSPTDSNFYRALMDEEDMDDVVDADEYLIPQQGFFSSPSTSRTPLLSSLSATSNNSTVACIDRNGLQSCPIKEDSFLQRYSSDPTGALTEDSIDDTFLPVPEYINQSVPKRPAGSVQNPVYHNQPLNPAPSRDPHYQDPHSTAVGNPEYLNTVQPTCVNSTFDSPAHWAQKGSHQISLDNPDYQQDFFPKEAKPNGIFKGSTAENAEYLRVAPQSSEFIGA

[11] = molecular target: Tyrosine-protein kinase Lck (Homo sapiens) (UniProt P06239); test: Binding affinity to LCK; method in brief: as §2
[12] = molecular target: T3, Epidermal growth factor receptor (Homo sapiens, UniProt P00533, L858R/T790M); test: Inhibition of EGFR L858R/T790M mutant after 1.5 hr by FRET assay; type: protein assay
T3 sequence (P00533 25-1210 T790M/L858R limits assumed): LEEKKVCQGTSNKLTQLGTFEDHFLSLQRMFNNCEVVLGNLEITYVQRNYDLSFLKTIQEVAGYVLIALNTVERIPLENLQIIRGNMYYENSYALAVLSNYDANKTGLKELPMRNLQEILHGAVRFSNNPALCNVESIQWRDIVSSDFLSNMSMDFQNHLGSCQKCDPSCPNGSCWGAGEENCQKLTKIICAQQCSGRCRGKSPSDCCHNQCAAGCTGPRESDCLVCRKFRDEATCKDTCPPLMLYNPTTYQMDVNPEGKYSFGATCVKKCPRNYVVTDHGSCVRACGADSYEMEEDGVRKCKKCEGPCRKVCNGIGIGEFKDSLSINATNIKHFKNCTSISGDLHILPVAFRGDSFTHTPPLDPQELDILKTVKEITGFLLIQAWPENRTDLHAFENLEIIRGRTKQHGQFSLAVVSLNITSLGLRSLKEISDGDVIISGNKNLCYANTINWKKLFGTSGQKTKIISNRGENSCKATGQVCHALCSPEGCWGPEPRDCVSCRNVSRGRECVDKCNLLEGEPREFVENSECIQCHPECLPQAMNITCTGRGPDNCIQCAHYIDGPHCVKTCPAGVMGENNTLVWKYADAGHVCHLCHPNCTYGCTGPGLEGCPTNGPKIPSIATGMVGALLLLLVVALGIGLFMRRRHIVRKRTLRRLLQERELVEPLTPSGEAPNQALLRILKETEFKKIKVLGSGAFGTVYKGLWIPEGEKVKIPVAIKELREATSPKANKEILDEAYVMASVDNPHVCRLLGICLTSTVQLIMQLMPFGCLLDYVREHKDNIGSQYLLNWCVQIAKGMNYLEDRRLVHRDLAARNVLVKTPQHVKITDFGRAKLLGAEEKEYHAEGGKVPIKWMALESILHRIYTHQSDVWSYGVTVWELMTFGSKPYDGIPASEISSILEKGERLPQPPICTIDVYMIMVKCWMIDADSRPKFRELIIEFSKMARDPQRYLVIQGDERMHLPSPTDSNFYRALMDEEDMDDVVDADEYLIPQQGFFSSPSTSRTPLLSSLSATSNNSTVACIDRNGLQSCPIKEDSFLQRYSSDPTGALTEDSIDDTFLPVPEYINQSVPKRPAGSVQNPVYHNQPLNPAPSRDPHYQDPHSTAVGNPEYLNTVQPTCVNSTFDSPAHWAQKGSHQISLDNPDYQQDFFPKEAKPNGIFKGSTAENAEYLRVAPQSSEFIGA

[13] = molecular target: T4, Epidermal growth factor receptor (Homo sapiens, UniProt P00533); test: Inhibition of EGFR after 1.5 hr by FRET assay
[14] = tested on: Mast/stem cell growth factor receptor Kit (Homo sapiens), P10721 [V559D]; test: Binding affinity to KIT V559D mutant; method in brief: as §2
[15] = Antiproliferative activity against human HL7702 cells expressing wilt type EGFR after 72 hrs by MTS assay; details: L02, 72 h
NCI-H1975 [16] = test: Induction of apoptosis in human NCI-H1975 cells harboring EGFR L858R/T790M mutant after 48 hrs by flow cytometry assay
[17] = molecular target: Activated CDC42 kinase 1 (Homo sapiens) (UniProt Q07912); test: Binding affinity to TNK2; method in brief: as §2
HCC827 [18] = test: Induction of apoptosis in human HCC827 cells harboring EGFR del E746-A750 mutant after 48 hrs by flow cytometry assay
NCI-H1975 [19] = test: Induction of Cell cycle arrest in human NCI-H1975 cells harboring EGFR L858R/T790M mutant assessed as G1 phase cells after 24 hrs by flow cytometry assay; type: functional, cell-based; method in brief: as §1
[20] = molecular target: T5, Epidermal growth factor receptor (Homo sapiens, UniProt P00533, L861Q); test: Inhibition of EGFR L861Q mutant after 1.5 hr by FRET assay; type: protein assay
T5 sequence (P00533 25-1210 L861Q limits assumed): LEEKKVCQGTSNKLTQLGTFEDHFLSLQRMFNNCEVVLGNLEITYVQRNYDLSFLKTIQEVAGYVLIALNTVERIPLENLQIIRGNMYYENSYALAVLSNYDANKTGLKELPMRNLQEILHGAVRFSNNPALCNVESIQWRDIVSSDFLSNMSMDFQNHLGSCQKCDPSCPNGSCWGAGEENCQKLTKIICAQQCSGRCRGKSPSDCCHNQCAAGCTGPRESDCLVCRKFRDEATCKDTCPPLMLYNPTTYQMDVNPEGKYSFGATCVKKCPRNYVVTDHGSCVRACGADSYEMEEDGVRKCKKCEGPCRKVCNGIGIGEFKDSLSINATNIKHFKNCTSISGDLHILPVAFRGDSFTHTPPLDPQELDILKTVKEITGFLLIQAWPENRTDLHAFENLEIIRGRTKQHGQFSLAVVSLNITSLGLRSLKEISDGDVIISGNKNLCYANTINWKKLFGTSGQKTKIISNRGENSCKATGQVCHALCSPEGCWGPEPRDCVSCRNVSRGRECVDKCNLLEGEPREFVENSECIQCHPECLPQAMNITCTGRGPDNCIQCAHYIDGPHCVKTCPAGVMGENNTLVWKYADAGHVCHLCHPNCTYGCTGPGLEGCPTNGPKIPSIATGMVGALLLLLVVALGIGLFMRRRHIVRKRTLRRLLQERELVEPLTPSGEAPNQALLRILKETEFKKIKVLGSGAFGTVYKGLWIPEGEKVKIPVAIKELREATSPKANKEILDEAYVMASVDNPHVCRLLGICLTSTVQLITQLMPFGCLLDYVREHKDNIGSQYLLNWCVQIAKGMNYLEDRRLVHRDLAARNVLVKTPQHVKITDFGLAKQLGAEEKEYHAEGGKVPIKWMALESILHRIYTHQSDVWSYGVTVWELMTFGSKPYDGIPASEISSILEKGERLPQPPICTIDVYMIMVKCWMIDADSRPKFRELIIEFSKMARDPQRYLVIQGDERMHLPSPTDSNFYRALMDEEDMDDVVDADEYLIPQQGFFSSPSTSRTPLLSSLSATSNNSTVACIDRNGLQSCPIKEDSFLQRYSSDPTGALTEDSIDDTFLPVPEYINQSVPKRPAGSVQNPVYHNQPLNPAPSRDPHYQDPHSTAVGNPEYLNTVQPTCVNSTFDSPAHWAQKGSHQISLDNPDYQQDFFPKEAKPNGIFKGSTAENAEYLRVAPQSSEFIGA

[21] = molecular target: Tyrosine-protein kinase Blk (Homo sapiens) (UniProt P51451); test: Binding affinity to BLK at 100 nM
[22] = molecular target: Receptor tyrosine-protein kinase erbB-4 (Homo sapiens) (UniProt Q15303); test: Binding affinity to ErbB4 at 100 nM
[23] = molecular target: Tyrosine-protein kinase BTK (Homo sapiens) (UniProt Q06187); test: Binding affinity to BTK at 100 nM
NCI-H1975 [24] = test: Antitumor activity against human NCI-H1975 cells xenografted in SCID mouse at 10 mg/kg, po administered qd for 14 days relative to control; type: functional, organism-based; design: dose 10 mg/kg
Method in brief: (§3)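 Six-week-old SCID mice inoculated s.c. in the right flank with H1975 cells (2 × 10⁶/mouse). At mean tumour volume 380−420 mm³ (10−12 days), randomized n = 6/group. Oral dosing daily for 14 days, 0.1 mL/20 g, vehicle as control. Tumours measured every other day by caliper, volume = W²(L/2). Body weight monitored. Significance p < 0.05 versus vehicle.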

[25] = molecular target: Receptor tyrosine-protein kinase erbB-2 (Homo sapiens) (UniProt P04626); test: Binding affinity to ErbB2 at 100 nM
[26] = molecular target: Cyclin-G-associated kinase (Homo sapiens) (UniProt O14976); test: Binding affinity to GAK at 100 nM
[27] = molecular target: T1, Epidermal growth factor receptor; test: Binding affinity to EGFR L858R mutant
[28] = molecular target: T3, Epidermal growth factor receptor; test: Binding affinity to EGFR L858R/T790M mutant
[29] = Toxicity in SCID mouse assessed as mortality at 10 mg/kg, po administered qd for 14 days relative to control; type: organism-based; design: dose 10 mg/kg, route oral; details: in vivo, read-out: Activity
Method in brief: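 Six-week-old SCID mice bearing subcutaneous H1975 NSCLC xenografts (2 × 10⁶ cells, right flank) were randomized at 380−420 mm³ average tumour volume (10−12 days post implantation), n = 6/group. They were dosed orally once daily for 14 days with vehicle or compound (10 or 30 mg/kg; 0.1 mL/20 g body weight). Mortality and body weight were tracked during treatment against vehicle controls.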

[30] = molecular target: Tyrosine-protein kinase TXK (Homo sapiens) (UniProt P42681); test: Binding affinity to TXK at 100 nM
[31] = molecular target: T5, Epidermal growth factor receptor; test: Binding affinity to EGFR L861Q mutant
[32] = molecular target: T2, Epidermal growth factor receptor; test: Binding affinity to EGFR T790M mutant
[33] = molecular target: T4, Epidermal growth factor receptor; test: Binding affinity to EGFR
NCI-H1975 [34] = test: Antitumor activity against human NCI-H1975 cells xenografted in SCID mouse at 30 mg/kg, po administered qd for 14 days relative to control; type: functional, organism-based; design: dose 30 mg/kg; method in brief: as §3
Mus musculus = test: Toxicity in SCID mouse assessed as weight loss at 10 mg/kg, po administered qd for 14 days relative to control; type: organism-based; design: dose 10 mg/kg, route oral; details: in vivo, 336 h; method in brief: as §3

Compound | IC50 (A549) | Activity [1] | Activity (HCC827 [2]) | inhibition (NCI-H1975 [4]) | IC50 [6] | IC50 [10] | IC50 [12] | IC50 [13] | IC50 [15] | Activity (NCI-H1975 [16]) | Activity (HCC827 [18]) | Activity (NCI-H1975 [19]) | IC50 [20] | also measured
C=CC(=O)Nc1cccc(N2C(=O)N(c3ccccc3)Cc3cnc(Nc4ccc(N5CCN(C)CC5)cc4OC)nc32)c1 | 2800 nM | Non-toxic | Active | Dose-dependent effect | 0.46 nM | 0.51 nM | 0.98 nM | 0.3 nM | 4020 nM | Active | Active | Active | 0.93 nM | Activity [3]: Active; Activity [5]: Active; Activity [7]: Active; Activity [8]: Active; Activity [9]: Active; Activity [11]: Active; Activity [14]: Active; Activity [17]: Active
C=CC(=O)Nc1cccc(N2C(=O)N(Cc3ccccc3)Cc3cnc(Nc4ccc(N5CCN(C)CC5)cc4OC)nc32)c1 | 2660 nM | Non-toxic | Active | Dose-dependent effect | 0.38 nM | 0.67 nM | 0.93 nM | 0.29 nM | 2390 nM | Active | Active | Active | 0.72 nM | Activity [21]: Active; Activity [22]: Active; Activity [23]: Active; Activity (NCI-H1975 [24]): inactive; Activity [25]: Active; Activity [26]: Active; Kd [27]: 1.3 nM; Kd [28]: 0.3 nM; mortality at 336 h [29]: < 5%; Activity [30]: Active; Kd [31]: 0.68 nM; Kd [32]: 0.29 nM; Kd [33]: 1.2 nM; Activity (NCI-H1975 [34]): Active; Activity (Mus musculus): < 5%
